# TRPC6 inh: blocks the mouse TRPC6 cation channel. AID 2553. Q61143. 310,000 compounds, 1.1% hits. B-score at 10 µM. HEK293-TRPC6, membrane potential dye, ACh-evoked depolarization; active compounds read low;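 active means B-score under library mean minus 3 SD, initial fluorescence not abnormally high, positive integrated signal ratio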;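 further: B-score derived from integrated fluorescence ratio over the kinetic read; more negative B-score means stronger inhibition of depolarization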
# Target sequence (Q61143 whole entry, looked up): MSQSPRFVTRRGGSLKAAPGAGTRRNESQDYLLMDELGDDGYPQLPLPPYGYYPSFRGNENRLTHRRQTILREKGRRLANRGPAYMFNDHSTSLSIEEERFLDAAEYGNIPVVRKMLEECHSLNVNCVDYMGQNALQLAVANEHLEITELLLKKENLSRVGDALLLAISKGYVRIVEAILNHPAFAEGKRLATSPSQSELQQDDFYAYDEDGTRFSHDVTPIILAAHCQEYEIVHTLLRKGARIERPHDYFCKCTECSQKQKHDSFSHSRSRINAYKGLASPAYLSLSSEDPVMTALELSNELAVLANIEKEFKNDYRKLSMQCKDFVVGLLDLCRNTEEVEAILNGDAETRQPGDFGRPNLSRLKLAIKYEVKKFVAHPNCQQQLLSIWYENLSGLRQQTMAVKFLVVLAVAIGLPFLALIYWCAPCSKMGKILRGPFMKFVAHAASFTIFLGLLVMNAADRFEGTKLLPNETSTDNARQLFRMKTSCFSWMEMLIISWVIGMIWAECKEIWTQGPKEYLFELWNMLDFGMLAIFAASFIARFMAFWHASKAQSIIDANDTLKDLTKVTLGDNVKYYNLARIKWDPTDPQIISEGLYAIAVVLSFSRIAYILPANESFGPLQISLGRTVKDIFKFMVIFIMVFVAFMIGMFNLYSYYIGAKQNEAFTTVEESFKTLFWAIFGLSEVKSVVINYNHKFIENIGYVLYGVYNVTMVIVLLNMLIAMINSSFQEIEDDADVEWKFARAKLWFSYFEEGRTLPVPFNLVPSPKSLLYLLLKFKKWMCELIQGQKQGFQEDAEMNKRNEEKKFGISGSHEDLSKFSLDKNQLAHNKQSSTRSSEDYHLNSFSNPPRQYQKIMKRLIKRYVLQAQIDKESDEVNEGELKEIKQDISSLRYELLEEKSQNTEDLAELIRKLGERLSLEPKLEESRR
# TRPC6 activator: activators of mouse TRPC6 channel; 310,000 compounds, 0.13% hits; HEK293-TRPC6 membrane potential dye fluorescence; active compounds read high; B-score at 10 µM; Q61143;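 active means B-score of the integrated fluorescence ratio above library mean plus 3 SD, and starting fluorescence ratio within library mean plus 5 SD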;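 further: higher score means more depolarization so channel activation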
# TRPC4 agonist: TRPC4 (mouse) channel activation; HEK293 TRPC4beta/mu-opioid, Fluo4 calcium fluorescence; active compounds read high; Q9QUQ5; 310,000 compounds, 0.49% hits; AID 2237; B-score at 10 µM;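 active means B-score above 5 SD of library B-scores, and initial fluorescence ratio not above library mean plus 5 SD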;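 further: positive B-score marks a calcium rise read as TRPC4 activation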
#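 Material: HEK293 stable line with TRPC4beta plus mu-opioid receptor; technique: Fluo4 calcium-sensitive dye fluorescence, kinetic, 1 Hz baseline; timing: Fluo4 dye loading 45 min at room temperature, 110 s recording; controls: assay buffer as low control, maximal DAMGO as high control; read-out: integrated baseline-normalised fluorescence ratio, converted to per-well B score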
# TRPC4 inh: TRPC4 (mouse) channel inhibition; B-score at 10 µM; 300,000 compounds, 0.39% hits; HEK293 TRPC4beta/mu-opioid, DAMGO-evoked Fluo4 calcium flux; active compounds read low; AID 2247; Q9QUQ5;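 active means B-score over 3 SD under the library average, no early fluorescence shift, positive overall ratio signal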
#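 Assay system: TRPC4beta/mu-opioid receptor HEK293 cell line; compound dosing: single concentration per test compound; detection: Fluo4 Ca2+ flux fluorescence; evaluation: per-well B score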
# TRPC4 PAM: TRPC4 (mouse) allosteric potentiation. 310,000 compounds, 0.42% hits. Q9QUQ5. HEK293 TRPC4beta/mu-opioid, DAMGO EC20, Fluo-4 Ca2+ flux; active compounds read high. AID 2227. B-score at 10 µM;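 active means B-score of calcium response area above 5 SD of library B-scores, with initial fluorescence ratio within 5 SD of library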;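 further: B-score of integrated fluorescence ratio over time as area under calcium response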
# TRPC4 spec 2: second check of whether TRPC6 inhibitors also affect mouse TRPC4; 920 compounds, 42% hits; inhibition, % at 10 µM; shares compounds with TRPC6 inh; AID 2776; HEK293 TRPC4/MOR, membrane potential dye fluorescence; channel activated by saturating DAMGO dose;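 active means compounds whose fluorescence signal differed from control wells by over 3 SD, either direction, in both duplicate plates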
# TRPC4 spec: mouse TRPC4 off-target activity of TRPC6 inhibitors; shares compounds with TRPC6 inh; HEK293 TRPC4/mu-opioid, membrane potential fluorescence; activity change, negative = inhibition, % at 10 µM; 920 compounds, 61% hits; AID 2777;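 active means rise or fall in signal beyond 3 SD of buffer-only wells in both replicate plates, either sign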;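 further: integrated kinetic ratio of fluorescence range over baseline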
# HEK293 MPD ctr 2-1: parental HEK293 nonspecific activity of TRPC6 inhibitors, second screen; AID 2779; parental HEK293 membrane potential dye fluorescence; maximal acetylcholine challenge after compound addition; signal change vs control, % at 10 µM; 920 compounds, 31% hits; shares compounds with TRPC6 inh;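 active means membrane potential signal moving either way by over 3 SD of the maximum-effect control, in both duplicate plates, meaning non-specific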
# HEK293 MPD ctr-1: checks TRPC6 inhibitor effects in parental HEK293 cells | shares compounds with TRPC6 inh | membrane potential signal change, % at 10 µM | parental HEK293 membrane potential dye fluorescence | AID 2780 | 920 compounds, 60% hits;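 active means membrane potential signal shifting up or down by more than 3 SD of buffer-only wells, on both duplicate plates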
# HEK293 MPD ctr-2: parental HEK293 nonspecific activity of TRPC6 modulators; shares compounds with TRPC6 inh; membrane potential dye fluorescence; membrane potential signal change, % at 10 µM; 2,400 compounds, 51% hits; AID 488924;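 active means membrane potential signal moves up or down beyond 5 SD from buffer-only wells, on both duplicate plates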
# HEK293 MPD ctr 2-2: second check of TRPC6 modulator effects in parental HEK293 cells | shares compounds with TRPC6 inh | membrane potential dye fluorescence; after compound, maximal acetylcholine stimulation | inhibition, % at 10 µM | 2,400 compounds, 14% hits | AID 488926;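 active means membrane potential signal drops by more than 5 SD from the mean control signal, in both duplicate plates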;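 further: plate controls were acetylcholine ECmax control wells for no effect and buffer only wells for full effect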
# TRPC4 ctr mod: tests whether TRPC6 modulators also affect mouse TRPC4 | AID 488927 | shares compounds with TRPC6 inh | 2,400 compounds, 69% hits | percent change from control (negative = decrease, positive = increase), % at 10 µM | HEK293 TRPC4/mu-opioid, membrane potential fluorescence;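 active means membrane potential signal moved up or down beyond 5 SD of buffer control wells, in both duplicate plates, actives on both sides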;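 further: plate controls were assay buffer wells for no effect and DAMGO maximal-effect wells for full effect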
# TRPC4 ctr inh 2: second selectivity test of TRPC6 modulators against mouse TRPC4. HEK293 TRPC4/mu-opioid, membrane potential dye fluorescence; stimulated with maximal-effect DAMGO. inhibition, % at 10 µM. 2,400 compounds, 55% hits. shares compounds with TRPC6 inh;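 active means drop in membrane potential signal beyond 5 SD of the control wells in both duplicate plates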;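 further: TRPC4 counter screen for TRPC6 hits run under conditions tuned for TRPC6 not TRPC4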
# TRPC6 inh conf: confirmation of mouse TRPC6 inhibitors; AID 488960; HEK293-TRPC6, membrane potential dye, ACh-evoked depolarization; 3,300 compounds, 43% hits; shares compounds with TRPC6 inh; inhibition, % at 10 µM;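 active means fluorescence ratio falls more than 5 SD below the full-stimulation control mean, in both duplicate runs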;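 further: integrated fluorescence ratio of peak minus minimum over baseline after agonist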
# TRPC6 act confirm: mouse TRPC6 activator confirmation; HEK293-TRPC6 membrane potential dye fluorescence, FDSS; AID 488961; activation, % at 10 µM; shares compounds with TRPC6 inh; 2,800 compounds, 11% hits;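 active means ratio signal rise beyond 5 SD above unstimulated control wells' mean, seen in both duplicate runs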;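 further: plate controls were buffer EC0 wells for no effect and acetylcholine ECmax response for full effect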
# Starred values were filed as active, the others as inactive; i = inactive; . = not tested or not shown. Sampled rows, rich in hits. Any-hit rate of the full collection: about 2.3%.
SMILES,TRPC6 inh,TRPC6 activator,TRPC4 agonist,TRPC4 inh,TRPC4 PAM,HEK293 MPD ctr-2,HEK293 MPD ctr 2-2,TRPC4 ctr mod,TRPC4 ctr inh 2,TRPC6 inh conf,TRPC6 act confirm,others
C[n+]1ccccc1/C=C/c1ccc([N+](=O)[O-])cc1,-7.27*,i,i,i,i,-249.5%*,110.0%*,-40.5%*,52.0%*,64.5%*,i,
S=C(NCc1ccc(Cl)cc1)N1CCN(c2ccccn2)CC1,i,i,i,i,i,.,.,.,.,.,.,
O=C(NCCCN1CCOCC1)C(=O)N/N=C/c1ccc(F)cc1,i,i,i,i,i,.,.,.,.,.,.,
CN1CCc2cc3c(c4c2[C@H]1[C@H](O)c1ccccc1-4)OCO3,-5.09*,i,i,i,i,i,i,-23.5%*,47.5%*,i,i,
CCOc1ccc(NC(=S)N(CCCN2CCCC2)Cc2cccn2Cc2ccc(Cl)cc2)cc1,-5.16*,i,i,i,i,i,i,i,53.0%*,i,i,
N#Cc1c2ccc(O)cc2n2ccccc12,-6.83*,15.5*,i,i,i,435.5%*,86.5%*,55.0%*,i,64.5%*,125.5%*,
CC1CCN(C(=O)CSc2nnc3ccc(-c4cccnc4)nn23)CC1,i,i,i,i,i,.,.,.,.,.,.,
O=C(CCC(=O)N1CCSc2ccccc21)NCc1ccccc1,i,i,i,i,i,.,.,.,.,.,.,
Cc1cccc(C)c1NC(=O)C1C2C=CC(C2)C1C(=O)O (centres undefined),i,i,i,i,i,.,.,.,.,.,.,
Cc1cc(/C=C2\SC(=S)NC2=O)c(C)n1-c1ccc(O)cc1,i,27.3*,i,i,i,449.5%*,i,70.5%*,i,i,126.0%*,
CNS(=O)(=O)c1cc(S(=O)(=O)NC)c2cccc3c2c1NC3=O,i,i,i,i,i,.,.,.,.,.,.,
O=[N+]([O-])c1ccc(C[n+]2cccc3ccccc32)cc1,i,i,i,i,i,.,.,.,.,.,.,
CCc1ccc(/C=C2/SC(=S)N(CCC(=O)NCCCN3CCOCC3)C2=O)cc1,-5.76*,i,i,i,i,i,i,i,45.0%*,39.0%*,i,
CCc1ccccc1OCC(=O)NC1CCCC1,-5.85*,i,i,i,i,111.5%*,i,20.5%*,i,41.0%*,.,
O=C(/C=C/NNC(=O)c1ccccc1)c1ccccc1,-6.16*,i,i,i,i,i,i,i,i,i,i,
N#CCCN(C(=O)Nc1ccc(Cl)cc1)c1ccccc1,i,i,i,i,i,.,.,.,.,.,.,
CCN(CC)CCN(C(=O)Cn1nnc(-c2ccc(C)o2)n1)C(C(=O)NC1CCCC1)c1ccc(F)cc1 (centres undefined),i,29.6*,i,i,i,343.0%*,i,67.5%*,43.5%*,i,192.0%*,
COc1ccc(-c2n[nH]c(C)c2-c2cc(OC)ccc2O)cc1,-6.05*,i,i,i,i,i,i,i,i,i,i,
CCC(C(=O)NC1CCCCC1)n1c2ccccc2c2nc(=O)cc(C)n21 (centres undefined),i,i,i,i,i,.,.,.,.,.,.,
COc1ccc(OC)c(NC(=O)CC2C(=O)NCCN2C(=O)Nc2cccc(Cl)c2)c1 (centres undefined),-5.93*,i,i,i,i,i,i,-14.0%*,29.0%*,i,i,
O=C(C1CCN(Cc2ccc(F)cc2)CC1)N1CCN(C/C=C/c2ccccc2)CC1,i,i,i,i,i,.,.,.,.,.,.,
COc1cc(/C=C2/CC/C(=C/c3ccc(O)c(OC)c3)C2=O)ccc1O,i,13.7*,43*,i,i,451.0%*,149.0%*,100.5%*,i,i,97.0%*,
Cc1cccn2c(=O)c3cc(C(=O)NCc4ccco4)c(=N)n(C(C)C)c3nc12,-8.05*,i,i,i,i,.,.,.,.,i,i,TRPC4 spec 2=i;TRPC4 spec=-30.6%*;HEK293 MPD ctr 2-1=i;HEK293 MPD ctr-1=-445.5%*
Cc1cccc(NS(=O)(=O)c2ccc(Cl)cc2)n1,i,i,i,i,i,.,.,.,.,.,.,
CCOC(=O)c1c[nH]c2c(Cl)ccc(Cl)c2c1=O,-6.06*,i,i,i,i,-324.5%*,i,-39.0%*,43.0%*,i,i,
COc1ccc(S(=O)(=O)N2CCOCC2)cc1NC(=O)CSc1nnc(N)s1,i,i,i,i,i,.,.,.,.,.,.,
CCCCCCCn1c(=N)n(CC(=O)c2ccco2)c2ccccc21,-5.33*,i,i,i,i,93.5%*,i,16.0%*,77.5%*,57.5%*,i,
Cc1ccc(CNC(=O)CSc2nc3c(sc4ccccc43)c(=O)n2CCCN2CCCC2)cc1,-5.79*,i,i,i,i,i,i,8.0%*,69.0%*,43.0%*,i,
c1cncc(CNc2ncnc3sccc23)c1,i,27.5*,44*,i,i,i,i,i,i,i,i,
O=C(Nc1c(-c2ccccc2)nc2ccccn12)c1cccc(F)c1,i,i,i,i,i,.,.,.,.,.,.,

# Screens from PubChem BioAssay.
